Assay outcomes from PubChem.
mABHD4 FP – ABHD4 inhibitors, primary screen, biochemical, fluorescence polarization, mouse. (Lyso)-N-acylphosphatidylethanolamine lipase (Mus musculus), Q8VD66. inhibition, % at 8.92 µM. 370,000 compounds, 0.54% hits. purified mABHD4, FP-Rh probe fluorescence polarization;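 active means inhibition exceeding the mean over every tested compound plus 3 SD, cut at about 30% in these data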
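Assay system: Wild-type mouse ABHD4 protein | Medium: HEPES pH 7.0 buffer, 150 mM NaCl, 0.01% Pluronic F-127 | Incubation: Enzyme–compound pre-incubation 45 min, then probe 60 min, both 25 °C | Technique: Fluorescence polarization with parallel and perpendicular emission, 525/598 nm | Evaluation: % inhibition of FP-Rh probe binding versus controls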
HTRA1 inh – HTRA1 serine protease inhibitors, primary screen, biochemical, fluorescence polarization, HTS. Q92743. recombinant HTRA1, FP-rhodamine activity-based probe. inhibition, % at 5.96 µM. 340,000 compounds, 0.5% hits. AID 504803, 2011; in the data active means inhibition above about 36%
SIAE primary – human SIAE inhibitors, primary screen, biochemical, fluorescence polarization, FP-Rh probe, 1536-well HTS; Sialate O-acetylesterase (Homo sapiens), Q9HAT2; SIAE FP-Rh probe binding; inhibition, % at 9.66 µM; 370,000 compounds, 0.69% hits;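 active means inhibition above a cutoff: mean of compounds within the control limits plus 3 SD of those, cut at about 17% in these data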
Target sequence (Q9HAT2 whole entry, looked up): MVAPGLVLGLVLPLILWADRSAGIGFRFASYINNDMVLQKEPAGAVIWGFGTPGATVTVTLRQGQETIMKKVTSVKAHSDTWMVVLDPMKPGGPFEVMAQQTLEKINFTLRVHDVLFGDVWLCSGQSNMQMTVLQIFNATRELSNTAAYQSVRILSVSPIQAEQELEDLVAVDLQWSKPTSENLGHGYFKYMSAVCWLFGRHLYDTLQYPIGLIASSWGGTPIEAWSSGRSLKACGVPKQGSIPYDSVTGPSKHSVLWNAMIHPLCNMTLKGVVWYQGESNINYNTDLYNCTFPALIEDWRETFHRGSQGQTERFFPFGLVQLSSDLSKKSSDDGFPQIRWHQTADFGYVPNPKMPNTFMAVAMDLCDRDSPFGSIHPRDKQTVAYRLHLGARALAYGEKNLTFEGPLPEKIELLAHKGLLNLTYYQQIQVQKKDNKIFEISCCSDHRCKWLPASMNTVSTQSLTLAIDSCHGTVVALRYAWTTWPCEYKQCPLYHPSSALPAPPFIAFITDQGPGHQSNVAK
pPAFAH inh – pPAFAH enzyme inhibitors, primary screen, biochemical, fluorescence polarization, human. Platelet-activating factor acetylhydrolase (Homo sapiens), Q13093. recombinant pPAFAH, FP-rhodamine probe fluorescence polarization. inhibition, % at 3.39 µM. 330,000 compounds, 1.5% hits;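 active means inhibition above the mean inhibition across the screen plus 3 SD, cut at about 25% in these data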;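 further: inhibitors block binding of the rhodamine activity-based probe so polarization drops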
TCR CD3 inh – inhibitors of human TCR-CD3 interaction, primary screen, biochemical, fluorescence, TAMRA-labeled TCR probe; AID 651800, 2012; inhibition, % at 9.4 µM; T-cell receptor (TCR); 360,000 compounds, 0.37% hits; in the data active means inhibition above about 19%;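 further: recombinant mutant TCR 2C K166C tagged with TAMRA read by polarization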
Numbers stand for hits; – = inactive; · = no result shown. Compounds with a hit are over-represented: about 2.3% of the library has one in this group of screens.

SMILES	mABHD4 FP	HTRA1 inh	SIAE primary	pPAFAH inh	TCR CD3 inh
CC1CCc2c(sc(NS(=O)(=O)c3ccccc3)c2C(=O)OC(C)C)C1 (stereo not drawn)	–	–	–	25	–
COc1ccc(Nc2sc(C(=O)c3ccc(Cl)cc3)c(N)c2C(=O)Nc2ccccc2OC)cc1	–	–	–	–	–
CC1(OC(=O)c2cccs2)C(=O)C=C2C=C(c3ccc(C#N)cc3)OC=C2C1=O (stereo not drawn)	·	·	·	45	·
CC(=O)c1ccc(OCC(=O)N2CCN(S(=O)(=O)c3ccc(C)cc3C)CC2)cc1	–	–	–	32	–
CNC(=O)NC(=O)C(C)OC(=O)c1ccc(Cl)c(S(=O)(=O)Nc2ccc(F)cc2)c1 (stereo not drawn)	–	–	–	29	–
COc1ccc(NS(=O)(=O)c2ccc(C(=O)N(C)Cc3ccc(C)o3)cc2)cc1	–	–	–	32	–
COC(=O)CCCC1=CC2=CC(=O)C(C)(OC(=O)c3cccs3)C(=O)C2=CN1CCc1ccccn1 (stereo not drawn)	–	–	–	–	–
CCc1cc2cc(C)ccc2nc1SCC(=O)N1CC(=O)Nc2ccccc21	–	–	–	29.1	–
O=C1c2cccc(O)c2C(=O)c2c(O)cccc21	·	·	·	–	·
O=C1[C@H]2[C@H](C=CC[C@H]2C(=O)N2CCOCC2)CCN1Cc1ccc(Cl)c(Cl)c1	–	·	–	–	–
CC[C@@H](C)[C@@H]1CN([C@@H](C)CN2CCC[C@H]2CN2C(N)=NC[C@H]2CC(C)C)C(=N)N1CCc1ccc(Cl)c(Cl)c1	–	–	–	–	–
COc1ccc(OC)c(/C=C2\SC(N3CCCC(C)C3)=NC2=O)c1 (stereo not drawn)	–	–	–	27	–
O=C1CNC(=S)N1CCOc1ccccc1	–	–	–	–	–
O=C(Nc1ccc(C(O)(C(F)(F)F)C(F)(F)F)cc1)c1ccc(Cl)cc1	–	·	–	·	·
O=[N+]([O-])c1ccc(NS(=O)(=O)c2ccc(Cl)c(Cl)c2)cc1	–	·	–	·	–
c1ccc(COc2ccc(-c3cc4nc(NCCCn5ccnc5)ccn4n3)cc2)cc1	–	·	–	·	–
C=C(C)COc1ccc2c(C)c(CCC(=O)N3C[C@H]4C[C@@H](C3)c3cccc(=O)n3C4)c(=O)oc2c1	–	–	–	25	–
C/C(=N\NS(=O)(=O)c1ccccc1)c1cccc(NC(=O)c2cccc(Cl)c2)c1	–	–	–	25	–
O=C1NC(=S)N/C1=C/c1cccn1-c1ccc([N+](=O)[O-])cc1	–	–	–	32	–
Cc1ccc(NC(=S)NNC(=O)CSc2nc3ccccc3c(=O)n2-c2ccc(Cl)cc2)cc1	–	·	–	·	·
CN1CCS/C1=C/C=C1\SC(=S)N(CC(=O)O)C1=O	–	–	–	–	–
Cc1ccc(NC(=S)N/N=C2\CC(C)(C)Oc3ccc(O)cc32)cc1	–	–	–	–	–
CCCc1cc(=O)oc2c3c(c4c(c12)OC(C)(C)C=C4)OC(C)C(C)C3O (stereo not drawn)	–	–	–	31	–
Cc1cc(C)c(NC(=O)CNC(=O)COC(=O)/C=C/c2cccs2)c(C)c1	–	–	–	27	–
CC(/C=N/NC(=O)CSc1nnc(SCc2ccccc2)s1)=C\c1ccco1	–	–	–	27.0	–
SMILES	mABHD4 FP	HTRA1 inh	SIAE primary	pPAFAH inh	TCR CD3 inh
Cc1ccc(/C=N\Nc2nc3ccc(Cl)cc3[nH]2)o1	–	–	–	–	–
Cc1ccc(S(=O)(=O)NN2C(=O)/C(=C/c3cccn3C)SC2=S)cc1	·	·	·	60.9	·
C/C(=N\NC(=O)c1cccc(N/N=C(\C)c2cc(O)ccc2O)c1)c1cc(O)ccc1O	–	–	–	32	30
O=C(NC1CC1)C1CCN(S(=O)(=O)c2cc([N+](=O)[O-])ccc2Cl)CC1	–	–	–	32.4	–
O=C(c1cc(-c2ccco2)on1)N1CCc2ccccc2C1	–	–	–	30	–
CCCNC(=O)c1ccc(CN2CCc3ccccc3C2)cc1	–	–	–	–	–
Cc1ccccc1NS(=O)(=O)c1cccc(C(=O)Nc2cccc(C(=O)O)c2)c1	–	–	–	27	–
